In ChEMBL document CHEMBL1141647, “Novel ofloxacin derivatives: synthesis, antimycobacterial and toxicological evaluation” (Bioorg Med Chem Lett, 2008):
In brackets after ≈: the same amount, converted by molar mass.

Columns and labels:
[1] = tested on: Mycolicibacterium smegmatis; experiment: Antimycobacterial activity against Mycobacterium smegmatis ATCC 14468 by agar dilution method; type: functional
Procedure, shortened: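 MC² (M. smegmatis) growth inhibition; MIC99 taken as the lowest concentration giving complete inhibition of bacterial growth, in µM.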

[2] = molecular target: DNA gyrase subunit A (Mycolicibacterium smegmatis, UniProt Q59556); experiment: Inhibition of Mycobacterium smegmatis DNA gyrase
Procedure, shortened: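 Inhibition of DNA supercoiling by M. smegmatis (MC²) gyrase, run under standard assay conditions. Varying compound amounts were tested against a fixed amount of enzyme, and IC50 was derived from that series. Relaxed circular DNA served as marker, 5% DMSO as solvent control, and moxifloxacin at 5 µg/mL as positive control.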

[3] = tested on: Mycobacterium tuberculosis; experiment: Antimycobacterial activity against Mycobacterium tuberculosis H37Rv by agar dilution method; type: functional
Procedure, shortened: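 MIC99 was taken as the lowest concentration giving complete inhibition of bacterial growth.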

[4] = tested on: Vero; experiment: Cytotoxicity against african green monkey Vero cells after 72 hrs by MTT assay; type: cell-based; details: Chlorocebus sabaeus
Procedure, shortened: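 Vero cells exposed for 72 h; tested up to 62.5 µg/mL. Viability was read as cellular conversion of MTT to formazan, and IC50 was reported in µM.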

[5] = tested on: Mus musculus; experiment: Phototoxic effect in UV light irradiated mouse assessed as number of mouse bearing erythema at 140 mg/kg, after 48 hrs relative to control; type: ADME, organism-based; parameters: dose 140 mg/kg; details: in vivo
Procedure, shortened: (§1)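 Mice received 140 mg/kg and were UV-irradiated immediately after dosing, irradiation ending at 4 h. Both ears were scored for erythema at 0, 4, 24, 48, 72 and 96 h, counted as the number of mice with erythema. Vehicle control was 0.5% aqueous sodium carboxymethylcellulose at 10 mL/kg.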

[6] = tested on: Mus musculus; experiment: Phototoxic effect in UV light irradiated mouse assessed as number of mouse bearing erythema at 140 mg/kg, after 4 hrs relative to control; type: ADME, organism-based; parameters: dose 140 mg/kg; details: in vivo; procedure, shortened: as §1
[7] = tested on: Mus musculus; experiment: Phototoxic effect in UV light irradiated mouse assessed as ear thickness at 140 mg/kg, after 96 hrs relative to control; type: ADME, organism-based; parameters: dose 140 mg/kg; details: in vivo
Procedure, shortened: (§2)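 Mice dosed at 140 mg/kg and exposed to UV immediately after dosing. Irradiation ended at 4 h. Ear thickness (mm) was measured at 0 (pre-dose), 4, 24, 48, 72 and 96 h, left and right ears averaged, mean ± SEM. Comparison was against vehicle controls (0.5% aqueous sodium carboxymethylcellulose, 10 mL/kg) and against the 0 h reading.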

[8] = tested on: Mus musculus; experiment: Phototoxic effect in mouse assessed as number of mouse bearing erythema at 140 mg/kg administered before UV light exposure relative to control; type: ADME, organism-based; parameters: dose 140 mg/kg; details: in vivo; procedure, shortened: as §1
[9] = tested on: Mus musculus; experiment: Phototoxic effect in UV light irradiated mouse assessed as ear thickness at 140 mg/kg, after 4 hrs relative to control; type: ADME, organism-based; parameters: dose 140 mg/kg; details: in vivo; procedure, shortened: as §2
[10] = tested on: Mus musculus; experiment: Phototoxic effect in UV light irradiated mouse assessed as number of mouse bearing erythema at 140 mg/kg, after 72 hrs relative to control; type: ADME, organism-based; parameters: dose 140 mg/kg; details: in vivo; procedure, shortened: as §1
[11] = tested on: Mus musculus; experiment: Phototoxic effect in UV light irradiated mouse assessed as number of mouse bearing erythema at 140 mg/kg, after 96 hrs relative to control; type: ADME, organism-based; parameters: dose 140 mg/kg; details: in vivo; procedure, shortened: as §1
[12] = tested on: Mus musculus; experiment: Phototoxic effect in UV light irradiated mouse assessed as ear thickness at 140 mg/kg, after 48 hrs relative to control; type: ADME, organism-based; parameters: dose 140 mg/kg; details: in vivo; procedure, shortened: as §2
[13] = tested on: Mus musculus; experiment: Phototoxic effect in mouse assessed as ear thickness at 140 mg/kg administered before UV light exposure relative to control; type: ADME, organism-based; parameters: dose 140 mg/kg; details: in vivo; procedure, shortened: as §2
[14] = tested on: Mus musculus; experiment: Phototoxic effect in UV light irradiated mouse assessed as number of mouse bearing erythema at 140 mg/kg, after 24 hrs relative to control; type: ADME, organism-based; parameters: dose 140 mg/kg; details: in vivo; procedure, shortened: as §1
[15] = tested on: Mus musculus; experiment: Phototoxic effect in UV light irradiated mouse assessed as ear thickness at 140 mg/kg, after 72 hrs relative to control; type: ADME, organism-based; parameters: dose 140 mg/kg; details: in vivo; procedure, shortened: as §2
[16] = tested on: Mus musculus; experiment: Phototoxic effect in UV light irradiated mouse assessed as ear thickness at 140 mg/kg, after 24 hrs relative to control; type: ADME, organism-based; parameters: dose 140 mg/kg; details: in vivo; procedure, shortened: as §2
[17] = tested on: Mycobacterium tuberculosis; experiment: Antimycobacterial activity against Mycobacterium tuberculosis ATCC 35801 infected CD1 mouse lungs assessed as viable organisms at 50 mg/kg, ip after 35 days relative to control; type: functional; details: route intraperitoneal
Procedure, shortened: (§3)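 CD-1 mice infected intravenously with M. tuberculosis ATCC 35801; intraperitoneal treatment started 10 days after inoculation and continued for 10 days. At 35 days postinfection, spleens and right lungs were removed aseptically and viable organisms counted (log CFU). Counts were compared with vehicle-treated controls.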

[18] = tested on: Mycobacterium tuberculosis; experiment: Antimycobacterial activity against Mycobacterium tuberculosis ATCC 35801 infected CD1 mouse spleen assessed as viable organisms at 50 mg/kg, ip after 35 days relative to control; type: functional; details: route intraperitoneal; procedure, shortened: as §3

Sequence of DNA gyrase subunit A (Q59556 whole entry): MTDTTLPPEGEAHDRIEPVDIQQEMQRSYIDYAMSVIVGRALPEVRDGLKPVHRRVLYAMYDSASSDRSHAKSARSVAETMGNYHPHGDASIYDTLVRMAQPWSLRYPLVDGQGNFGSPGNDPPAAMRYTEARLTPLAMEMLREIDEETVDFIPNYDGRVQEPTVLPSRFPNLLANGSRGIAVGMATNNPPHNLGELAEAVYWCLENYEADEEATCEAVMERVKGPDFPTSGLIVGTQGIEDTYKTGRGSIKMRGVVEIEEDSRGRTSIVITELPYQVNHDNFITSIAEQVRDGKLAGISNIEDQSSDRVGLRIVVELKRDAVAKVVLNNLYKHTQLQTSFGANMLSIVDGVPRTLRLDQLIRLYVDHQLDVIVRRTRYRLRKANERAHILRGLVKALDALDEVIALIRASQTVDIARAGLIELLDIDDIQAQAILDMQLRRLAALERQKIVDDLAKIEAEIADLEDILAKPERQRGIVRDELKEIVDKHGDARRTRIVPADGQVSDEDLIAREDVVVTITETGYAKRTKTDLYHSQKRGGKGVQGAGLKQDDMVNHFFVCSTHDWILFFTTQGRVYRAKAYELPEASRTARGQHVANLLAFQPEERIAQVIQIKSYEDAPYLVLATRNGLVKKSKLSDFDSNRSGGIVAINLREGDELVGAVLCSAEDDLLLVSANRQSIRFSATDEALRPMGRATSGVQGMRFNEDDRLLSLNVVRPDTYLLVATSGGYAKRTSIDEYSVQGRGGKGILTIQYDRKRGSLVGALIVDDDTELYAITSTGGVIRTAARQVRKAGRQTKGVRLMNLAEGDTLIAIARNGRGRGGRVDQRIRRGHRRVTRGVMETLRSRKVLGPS

SMILES | MIC99 [1] [µM] | MIC99 [3] [µM] | IC50 [4] [µM] | other results
CC1CN(c2c(F)cc3c(=O)c(C(=O)O)cn4c3c2OCC4C)CC(C)O1 (stereo unspecified) | 4.14 (≈ 1.56 µg/mL) | 4.14 (≈ 1.56 µg/mL) | > 166 | IC50 [2]: > 133 µM
CC1COc2c(N3CCN(Cc4ccc5c(c4)OCO5)CC3)c(F)c([N+](=O)[O-])c3c(=O)c(C(=O)O)cn1c23 (stereo unspecified) | 1.48 (≈ 0.779 µg/mL) | 2.96 (≈ 1.56 µg/mL) | 119 | –
CC1COc2c(N3CCc4ccccc4C3C(=O)NC(C)(C)C)c(F)c([N+](=O)[O-])c3c(=O)c(C(=O)O)cn1c23 (stereo unspecified) | 2.89 (≈ 1.56 µg/mL) | 1.45 (≈ 0.781 µg/mL) | 116 | IC50 [2]: 92.8 µM
CC1COc2c(N3CCC4(CC3)OCCO4)c(F)c(N)c3c(=O)c(C(=O)O)cn1c23 (stereo unspecified) | 11.2 (≈ 4.68 µg/mL) | 3.72 (≈ 1.56 µg/mL) | > 149 | –
CC1COc2c(N3CCN(C(c4ccccc4)c4ccc(Cl)cc4)CC3)c(F)cc3c(=O)c(C(=O)O)cn1c23 (stereo unspecified) | 45.6 (≈ 25 µg/mL) | 5.71 (≈ 3.13 µg/mL) | – | –
CC1COc2c(N3CCSCC3)c(F)c([N+](=O)[O-])c3c(=O)c(C(=O)O)cn1c23 (stereo unspecified) | 1.91 (≈ 0.782 µg/mL) | 1.91 (≈ 0.782 µg/mL) | 153 | Activity [5]: Non-toxic; Activity [6]: Non-toxic; Activity [7]: 0.28 mm; Activity [8]: Non-toxic; IC50 [2]: 122 µM; Activity [9]: 0.28 mm; Activity [10]: Non-toxic; Activity [11]: Non-toxic; Activity [12]: 0.29 mm; Activity [13]: 0.25 mm; Activity [14]: Non-toxic; Activity [15]: 0.28 mm; Activity [16]: 0.29 mm
CC1COc2c(N3CCc4ccccc4C3C(=O)NC(C)(C)C)c(F)cc3c(=O)c(C(=O)O)cn1c23 (stereo unspecified) | 50.7 (≈ 25 µg/mL) | 3.16 (≈ 1.56 µg/mL) | 127 | –
CC1COc2c(N3CCSCC3)c(F)cc3c(=O)c(C(=O)O)cn1c23 (stereo unspecified) | 4.28 (≈ 1.56 µg/mL) | 2.14 (≈ 0.78 µg/mL) | > 172 | IC50 [2]: 110 µM
Cc1onc(-c2c(F)cccc2F)c1C(=O)N1CCN(c2c(F)c([N+](=O)[O-])c3c(=O)c(C(=O)O)cn4c3c2OCC4C)CC1 (stereo unspecified) | 1.27 (≈ 0.779 µg/mL) | 5.1 (≈ 3.13 µg/mL) | 102 | –
CC1COc2c(N3CCN(C)C(c4ccccc4)C3)c(F)c([N+](=O)[O-])c3c(=O)c(C(=O)O)cn1c23 (stereo unspecified) | 6.49 (≈ 3.13 µg/mL) | 3.23 (≈ 1.56 µg/mL) | 130 | –
CC1COc2c(N3CCn4cc(C(=O)O)nc4C3)c(F)c([N+](=O)[O-])c3c(=O)c(C(=O)O)cn1c23 (stereo unspecified) | 6.61 (≈ 3.13 µg/mL) | 0.19 (≈ 0.0899 µg/mL) | 132 | Log10 cfu [17]: 6.08; Log10 cfu [18]: 6.11
CC1COc2c(N3CCC(n4c(=O)[nH]c5cc(Cl)ccc54)CC3)c(F)c([N+](=O)[O-])c3c(=O)c(C(=O)O)cn1c23 (stereo unspecified) | 1.39 (≈ 0.776 µg/mL) | 0.34 (≈ 0.19 µg/mL) | 112 | –
CC1COc2c(N3CCC(O)(c4ccc(Cl)cc4)CC3)c(F)cc3c(=O)c(C(=O)O)cn1c23 (stereo unspecified) | 26.4 (≈ 12.5 µg/mL) | 6.62 (≈ 3.13 µg/mL) | – | –
COc1cc2c(cc1OC)CN(c1c(F)cc3c(=O)c(C(=O)O)cn4c3c1OCC4C)CC2 (stereo unspecified) | 13.8 (≈ 6.25 µg/mL) | 1.72 (≈ 0.782 µg/mL) | > 138 | –
CC1COc2c(N3CCN(C)CC3)c(F)cc3c(=O)c(C(=O)O)cn1c23.Cl (stereo unspecified) | – | – | – | Activity [7]: 0.35 mm; Activity [9]: 0.32 mm; Activity [12]: 0.3 mm; Activity [13]: 0.29 mm; Activity [15]: 0.35 mm; Activity [16]: 0.29 mm
CCn1cc(C(=O)O)c(=O)c2cc(F)c(N3CCNC(C)C3)c(F)c21 (stereo unspecified) [LOMEFLOXACIN] | – | – | – | Activity [5]: Toxic; Activity [6]: Toxic; Activity [7]: 0.6 mm; Activity [8]: Non-toxic; Activity [9]: 0.4 mm; Activity [10]: Toxic; Activity [11]: Toxic; Activity [12]: 0.53 mm; Activity [13]: 0.31 mm; Activity [14]: Toxic; Activity [15]: 0.64 mm; Activity [16]: 0.48 mm
CC1COc2c(N3CCN(C)CC3)c(F)cc3c(=O)c(C(=O)O)cn1c23 (stereo unspecified) [OFLOXACIN] | 2.16 (≈ 0.781 µg/mL) | 2.16 (≈ 0.781 µg/mL) | > 155 | Log10 cfu [17]: 6.61; Log10 cfu [18]: 7.61
